Compound activity deposited in PubChem by The Scripps Research Institute Molecular Screening Center.
OX1R antag-1: blocks the human orexin 1 receptor; O43613; OX1R-expressing cells, FRET antagonist read-out; inhibition, % at 6.6 µM; hit rate 1.8% among 330,000; AID 485270; in the data active means inhibition mostly above about 38%, no sharp cut-off; inactive means mostly below about 40%;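 further: 0% = agonist challenge alone and 100% = reference antagonist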
Target sequence (O43613 whole entry, looked up): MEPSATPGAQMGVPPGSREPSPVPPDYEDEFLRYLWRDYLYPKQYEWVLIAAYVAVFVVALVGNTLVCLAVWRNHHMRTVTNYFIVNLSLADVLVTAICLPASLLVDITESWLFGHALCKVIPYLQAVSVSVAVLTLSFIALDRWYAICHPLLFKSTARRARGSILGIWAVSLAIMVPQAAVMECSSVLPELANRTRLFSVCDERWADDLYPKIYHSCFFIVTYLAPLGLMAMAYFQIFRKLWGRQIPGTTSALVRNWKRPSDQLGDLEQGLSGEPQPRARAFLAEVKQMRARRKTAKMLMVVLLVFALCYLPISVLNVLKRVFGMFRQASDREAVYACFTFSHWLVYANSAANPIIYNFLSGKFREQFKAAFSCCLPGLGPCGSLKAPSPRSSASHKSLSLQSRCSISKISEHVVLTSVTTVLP
CHO parental Ca: counter-screen: ATP calcium response change in parental CHO cells | parental CHO-K1, ATP-induced calcium, Fluo-8 fluorescence | inhibition, % at 5.6 µM | hit rate 0.63% among 330,000;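 active means inhibition above that plate's mean sample inhibition plus 3 SD, cut at about 26% in these data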;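 further: 0% = ATP-challenged DMSO wells and 100% = DMSO wells without ATP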
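test system = CHO parental line | reagent = ATP stimulus | measured by = intracellular calcium via Fluo-8 no-wash fluorescent dye | control set = ATP and no-ATP DMSO wells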
GPR7 antag: blocks human GPR7 receptor signaling; GPR7-expressing cells, fluorescence antagonist assay; P48145; hit rate 1.1% among 290,000; inhibition, % at 4.4 µM; AID 1861; in the data active means inhibition above about 16%, passing the limit was not always enough;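 further: cells stimulated with the agonist NPW; 0% = agonist with vehicle and 100% = vehicle without agonist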
OX1R antag-2: antagonists of human orexin 1 receptor | O43613 | CHO/OX1R cells, Fluo-8 calcium fluorescence, orexin A | inhibition, % at 5 µM | hit rate 0.43% among 330,000 | AID 434989;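 active means inhibition above its plate's threshold, mean inhibition of all tested compounds on the plate plus 3 SD, cut at about 37% in these data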;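 further: 0% = orexin A challenge wells and 100% = SB-334867-A antagonist wells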
zfTRPN1 agonist: zebrafish TRPN1 (NompC) channel agonism | activation, % at 3 µM | HEK293 zebrafish TRPN1-YFP, Fluo-8 calcium fluorescence; 100% = response to 87 µM carbachol | hit rate 0.18% among 220,000 | AID 1424;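 active means activation above its plate's cutoff, the mean activation of test wells on that plate plus 3 SD, cut at about 19% in these data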;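 further: 0% = DMSO alone and 100% = 87 µM carbachol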
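Assay system: Zebrafish TRPN1-YFP in HEK293 cells | Incubation: Dye loading 1 h at 37 °C, then 30 min room temperature | Measured by: Kinetic Fluo-8 fluorescence, ex 470-495, em 515-575 nm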
TRPML3 agonist: activates the human TRPML3 channel. Q8TDD5. HEK293 TRPML3-YFP, Fluo-8 calcium fluorescence; 100% = the carbachol control signal. activation, % at 3 µM. hit rate 0.29% among 220,000;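 active means activation above its plate's cutoff, the mean activation of the plate's test wells plus 3 SD, cut at about 12% in these data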;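 further: 0% = DMSO only wells and 100% = carbachol wells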
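Material: TRPML3-YFP stable HEK293 cells | Dosing: One concentration, 3 µM nominal, 0.3% DMSO | Timing: 125 s total fluorescence read per well | Technique: Fluo-8 calcium dye fluorescence, ex 470-495, em 515-575 nm | Measure: Percent activation from peak-to-basal fluorescence ratio, scaled between DMSO and carbachol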
The depositor's hits bear a star; x = no result shown. In the library only some 3.2% were active in any assay of this set; here they are far more common.

SMILES | OX1R antag-1 | CHO parental Ca | GPR7 antag | OX1R antag-2 | zfTRPN1 agonist | TRPML3 agonist
Nc1nonc1N/N=C/c1c(O)ccc2ccccc12 | 72 | 24 | 11 | 50* | 4 | 1
O=C(COc1ccc([N+](=O)[O-])cc1)Nc1cccnc1 | 11 | -4 | 4 | -17 | 0 | -1
CC(C)(C)[C@H]1COC(=O)[C@@H](Cc2ccc(F)cc2)C/C=C\C[C@@H](CC(=O)N[C@@H](CO)Cc2ccccc2)C(=O)N1 | 62* | -34 | x | 43 | x | x
CCOc1cc(CNc2ccc(O)cc2)ccc1OCc1ccc(Cl)cc1Cl | 37 | -14 | -8 | -14 | -3 | -1
Cc1ccc(S(=O)(=O)CCC(=O)OCC(=O)c2c(N)n(CC(C)C)c(=O)n(C)c2=O)cc1 | 15 | -6 | -15 | -11 | x | x
COc1cccc(CN2CCN(c3nc4nonc4nc3NC3CC3)CC2)c1 | 13 | -21 | -5 | -20 | 2 | 0
CCN(CC)c1ccc(-c2c(C#N)c(N)nc(OC)c2C#N)cc1 | 17 | 36* | -8 | 5 | 2 | 0
CCNC(=O)N1CCCC(C(=O)c2ccc(C(F)(F)F)cc2)C1 (centres undefined) | 8 | -22 | -15 | -28 | x | x
CC(=O)NC(Cc1cccc(F)c1)C(=O)NC1CCN(c2nnnn2-c2ccccc2)CC1 (centres undefined) | 11 | -12 | -5 | 7 | 0 | 0
Cn1c(SCc2cccc([N+](=O)[O-])c2)nc2c(c1=O)SCC2 | 18 | 6 | -14 | -9 | 2 | 3
O=C(NCc1ccco1)c1ccc2nc3sc4c(c3c(=O)n2c1)CCCC4 | 87* | -22 | 4 | -1 | 2 | 0
O=Cc1c(-c2ccccc2)cc2oc3ccccc3cc1-2 | -3 | -13 | 4 | -26 | x | x
CCCC(=O)N=C1SC2CS(=O)(=O)CC2N1c1ccc(-c2nc3ccc(C)cc3s2)cc1 (centres undefined) | 28 | 2 | 10 | -6 | 2 | 1
CN(C)c1ccc2nc3c(=O)[nH]c(=O)nc-3n(CC(O)C(O)C(O)CO)c2c1 (centres undefined) | 74* | 12 | 4 | 16 | x | x
Cc1cc(C(=O)N2CCN(C/C=C/c3ccccc3)CC2)cs1 | 5 | -19 | 20* | -19 | 1 | 1
CC(=O)Nc1cc2nc(C)n(Cc3ccccc3[N+](=O)[O-])c2nc1C | 11 | 2 | -10 | 3 | x | x
NC(=O)c1c(/N=C/c2cccnc2)sc2c1CCCC2 | 14 | -10 | -4 | -21 | 1 | 1
CC(NC(=O)c1ccccc1F)C1CC1 (centres undefined) | 4 | 15 | -5 | -7 | x | x
COc1ccccc1CNS(=O)(=O)c1ccc(-c2cc(C)no2)cc1 | 66* | -5 | 8 | 12 | x | x
O=C(CCS(=O)(=O)c1ccccc1)Nc1ncc([N+](=O)[O-])s1 | 58 | -9 | -7 | -16 | x | x
NC(=O)CC(NC(=O)Cc1ccc(Cl)cc1)c1ccc(NC2CCCCCCC2)c([N+](=O)[O-])c1 (centres undefined) | 10 | -22 | -17 | -29 | x | x
Cc1ccc(C(c2nnnn2C(C)(C)C)N2CCN(C3CCCC3)CC2)cc1 (centres undefined) | 12 | -24 | -5 | -17 | 0 | 0
O=C(Nc1ccccc1NS(=O)(=O)c1ccc(F)cc1)C1CCCC1 | 63* | -16 | -7 | 2 | 0 | 0
CS(=O)(=O)n1nc(-c2ccc(Cl)cc2)nc1N | 17 | -11 | -9 | -8 | -1 | 0
CCN(CC)CC(=O)Nc1cccc(S(=O)(=O)N2CCCC2)c1 | 22 | 2 | 12 | -14 | -1 | 1
SMILES | OX1R antag-1 | CHO parental Ca | GPR7 antag | OX1R antag-2 | zfTRPN1 agonist | TRPML3 agonist
CCN(Cc1cnn(C)c1)C(=O)c1ccc2nc(Cc3cccc(Cl)c3)oc2c1 | 13 | -15 | -14 | -20 | x | x
CC1CCCN(c2cc(N(C)CCO)c([N+](=O)[O-])c3nonc23)C1 (centres undefined) | 48* | 9 | -16 | -8 | 0 | 0
O=[N+]([O-])c1ccc(/C=N/Nc2ccc3ccccc3c2)o1 | 30 | 42* | -9 | 37 | 2 | 2
O=C1C=C(NCCN2CCOCC2)C(=O)c2cnccc21 | 115* | -4 | -10 | 1 | 1 | 1
O=C(Nc1ccncc1)c1ccc2c(c1)S(=O)(=O)c1ccccc1C2=O | 75* | 0 | -10 | -10 | 2 | 1
Cc1cc(/C=C(\C#N)c2nc3ccccc3[nH]2)c(C)n1C | 21 | -20 | -3 | -21 | 0 | 1
CCCCC#Cc1ccc(C(=O)NNC(=O)Nc2ccccc2)o1 | 5 | 35* | 1 | -19 | 0 | -1
CC(C)C[C@H](NC(=O)c1nc[nH]c1C(=O)NC1CCN(C(=O)OC(C)(C)C)CC1)C(=O)OCc1ccccc1 | 26 | 34* | -33 | -17 | -2 | 0
O=C(N/N=C/C=C/c1ccccc1[N+](=O)[O-])c1cccnc1 | 47* | -1 | -12 | -13 | -1 | 0
CCCCCc1cc(O)c2c(C)cc(=O)oc2c1 | 43* | 23 | 2 | 2 | 13 | 5
CC1CCCC(C)N1C(=O)c1ccc2c(c1)S(=O)(=O)c1ccccc1C2=O (centres undefined) | 42* | -15 | -2 | -22 | x | x
CNc1nc(SC)n(C)c(=O)c1N=O | 48* | -8 | -5 | -6 | 1 | 1
S=c1nc2ccccc2c2nc(-c3ccccc3)[nH]n12 | 65* | -6 | -2 | -4 | 1 | 0
CC1CN(S(=O)(=O)c2cccc(C(=O)NCC3COc4ccccc4O3)c2)CC(C)O1 (centres undefined) | 2 | -17 | x | -30 | x | x
COc1ccc(Cl)c(NC(=O)C/C(C)=N/NC(=O)CCc2ccccc2)c1 | 20 | -11 | -11 | 7 | x | x
COc1ccc(S(=O)(=O)N(Cc2cccs2)C2CCCC2)cc1 | 44 | 44* | -21 | 54* | -1 | 0
CCN(CC)C(=O)C(Oc1ccc(S(=O)(=O)N2CCCC2)cc1[N+](=O)[O-])c1ccccc1 (centres undefined) | 63* | 0 | -9 | 6 | x | x
CCN(CC)CCC(=O)Nc1cccc2c1C(=O)c1ccccc1C2=O | 74* | -12 | -9 | -40 | -1 | 1
Cn1nc(-c2ccc(Cl)cc2)nc2c(=O)n(C)c(=O)nc1-2 | 91* | -24 | -22 | -16 | 0 | 1
Cc1ccc(NC2=CC(=O)C(=O)c3ccccc32)cc1 | 52* | -22 | -1 | -21 | 1 | 1
